pIC50: −log10 of the molar value.
Tests used:
[1] = test system: K562; assay: Inhibitory activity against K562 human chronic myelogenous leukemia cell line using MTT assay after 5 days incubation of the compound; assay type: functional, cell-based; conditions: K562, 120 h
Procedure, shortened: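 K562 cells exposed to drug for 5 days at 37 °C; growth read by MTT assay. IC50 taken as concentration giving 50% inhibition of cell growth.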

[2] = target: Tubulin alpha chain (Sus scrofa, UniProt P02550); assay: Concentration that cause a 50% inhibition in tubulin assembly as measured by an increase in turbidity using microtubule assembly assay
Tubulin alpha chain, sequence (P02550 whole entry, looked up): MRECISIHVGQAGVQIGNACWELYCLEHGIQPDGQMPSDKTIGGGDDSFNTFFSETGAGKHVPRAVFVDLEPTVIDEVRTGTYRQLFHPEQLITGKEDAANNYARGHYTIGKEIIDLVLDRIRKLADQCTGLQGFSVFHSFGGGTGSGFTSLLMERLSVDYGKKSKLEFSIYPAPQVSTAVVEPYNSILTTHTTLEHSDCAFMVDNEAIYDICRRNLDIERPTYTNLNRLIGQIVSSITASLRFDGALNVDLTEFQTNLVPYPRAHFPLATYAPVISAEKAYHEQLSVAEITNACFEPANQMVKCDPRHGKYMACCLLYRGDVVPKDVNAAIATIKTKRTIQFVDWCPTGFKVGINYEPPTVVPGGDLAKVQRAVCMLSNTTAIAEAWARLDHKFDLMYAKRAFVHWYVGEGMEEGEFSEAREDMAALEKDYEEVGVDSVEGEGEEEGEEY

[3] = target: Tubulin (Sus scrofa, UniProt P02554+P02550); assay: Ability to inhibit the binding of [3H]colchicine to porcine tubulin; assay type: protein assay
[4] = test system: K562; assay: Effect on G0-G1 phase of the cell cycle by flow cytometry; assay type: functional, Homo sapiens
Procedure, shortened: (§1)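 Cell-cycle phase distribution measured by flow cytometry in drug-treated cells, compared with untreated control.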

[5] = test system: K562; assay: Effect on G2/M phase of the cell cycle by flow cytometry; assay type: functional, Homo sapiens; procedure, shortened: as §1
[6] = test system: K562; assay: Effect on S phase of the cell cycle by flow cytometry; assay type: functional, Homo sapiens; procedure, shortened: as §1

With `COc1ccc(-c2cc(=O)c3cc(OC)c(OC)c(OC)c3o2)cc1F` the pIC50 [1] was 6.23 and the pIC50 [2] was < 4.30.
`COc1ccc(/C=C2\Oc3c(cc(OC)c(OC)c3OC)C2=O)cc1O` showed a pIC50 [1] of 7.30, an IC50 [3] of 60 µM and an Activity [4] of 17. It also gave an Activity [5] of 69, an Activity [6] of 14 and a pIC50 [2] of 4.66.
`COc1ccc(/C=C2\Oc3cc(OC)c(OC)c(OC)c3C2=O)cc1` was tested, and the pIC50 [1] was < 4.30.
In the case of `COc1ccc(/C=C2\Oc3cc(OC)c(OC)c(OC)c3C2=O)cc1F`, the pIC50 [1] was < 4.30 and the pIC50 [2] was < 4.30.
Work on `COc1cc2c(c(OC)c1OC)O/C(=C\c1cc(F)c(OC)c(F)c1)C2=O` yielded a pIC50 [1] of 6.82.
With `COc1ccc(/C=C2\Oc3cc(OC)c(OC)c(OC)c3C2=O)cc1O` the pIC50 [1] was 4.74 and the pIC50 [2] was < 4.30.
`COc1ccc(-c2cc(=O)c3c(OC)c(OC)c(OC)cc3o2)cc1F` was tested, and the pIC50 [1] was < 4.30 and the pIC50 [2] was < 4.30.
`COc1ccc(-c2cc(=O)c3cc(OC)c(OC)c(OC)c3o2)cc1` was tested, and the pIC50 [1] was 6.08.
`COc1cc2c(c(OC)c1OC)O/C(=C\c1ccc(O)c(O)c1)C2=O` showed a pIC50 [1] of 5.01, an Activity [4] of 45 and an Activity [5] of 39. The Activity [6] was 16 and the pIC50 [2] was < 4.30.
`COc1ccc(/C=C2\Oc3c(cc(OC)c(OC)c3OC)C2=O)cc1` gave a pIC50 [1] of 6.82.
With `COc1ccc(-c2cc(=O)c3cc(OC)c(OC)c(OC)c3o2)cc1O` the pIC50 [1] was 7.40, the IC50 [3] was 40 µM and the Activity [4] was 52. It also gave an Activity [5] of 38, an Activity [6] of 11 and a pIC50 [2] of 4.60.
For `COc1ccc(-c2cc(=O)c3c(OC)c(OC)c(OC)cc3o2)cc1O`, the pIC50 [1] was 4.66 and the pIC50 [2] was < 4.30.
In the case of `COc1cc2c(c(OC)c1OC)C(=O)/C(=C/c1cc(F)c(OC)c(F)c1)O2`, the pIC50 [1] was < 4.30.
`COc1ccc(/C=C2\Oc3c(cc(OC)c(OC)c3OC)C2=O)cc1F` was tested, and the pIC50 [1] was 6.96, the Activity [4] was 12 and the Activity [5] was 77. For the same compound, the Activity [6] was 11 and the pIC50 [2] was < 4.30.
`COc1ccc(/C=C(\C)C(=O)c2cc(OC)c(OC)c(OC)c2)cc1O` gave a pIC50 [1] of 9.70, an Activity [4] of 10 and an Activity [5] of 83. It also gave an Activity [6] of 7 and a pIC50 [2] of 6.30.
In the case of `COc1cc2c(c(OC)c1OC)C(=O)/C(=C/c1ccc(O)c(O)c1)O2`, the pIC50 [1] was 4.92, the Activity [4] was 57 and the Activity [5] was 25. For the same compound, the Activity [6] was 18 and the pIC50 [2] was < 4.30.
Compound `COc1ccc(-c2cc(=O)c3c(OC)c(OC)c(OC)cc3o2)cc1` has a pIC50 [1] of 4.38.

— ChEMBL document CHEMBL1136324, “The total synthesis of an aurone isolated from Uvaria hamiltonii: aurones and flavones as anticancer agents” (Bioorg Med Chem Lett, 2003)
